ChEMBL document CHEMBL5154790 (J Med Chem, 2022)
Active and inactive are the calls of the source. No cut-off for these calls is given here.

Key:
Mus musculus [1] = assay: Antialzheimer activity against SAMP8 mouse assessed as reduction in tau phosphorylation ar Ser396 residue at 2 mg/kg, po measured after 4 weeks by Western blot analysis; format: functional, organism-based
How it was run: (§1)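 SAMP8 mice received oral dosing daily for 4 weeks at 2 mg kg⁻¹ day⁻¹, with vehicle-treated SAMP8 mice as controls. Hippocampal protein levels were expressed relative to the SAMP8 control group, set to 100%; for tau this is the p-Tau (Ser396 and Ser404) ratio. Values are mean ± SEM, tested against control.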

Mus musculus [2] = assay: Antineuroinflammatory activity in SAMP8 mouse assessed as decrease in NFkappaB protein expression hippocampus tissue at 2 mg/kg, po measured after 4 weeks by Western blot analysis; format: functional, organism-based; how it was run: as §1
Mus musculus [3] = assay: Antineuroinflammatory activity in SAMP8 mouse assessed as decrease in IL-6 gene expression hippocampus tissue at 2 mg/kg, po measured after 4 weeks by RT-PCR analysis; format: functional, organism-based
How it was run: (§2)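 Hippocampal gene expression was measured by real-time PCR in SAMP8 mice after daily oral treatment for 4 weeks (2 mg kg⁻¹ day⁻¹), compared with vehicle-treated SAMP8 controls. Values are mean ± SEM.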

[4] = Cytotoxicity against human SH-SY5Y cells assessed as reduction in cell viability incubated for 24 hrs by propidium iodide staining based fluorescence analysis; format: toxicity; conditions: read-out: LD50
Mus musculus [5] = assay: Cognitive enhancement effect […] of SAMP8 mouse assessed as increase in novelty discrimination index at 2 mg/kg, po administered 4 weeks by Novel object recognition test; format: functional, organism-based
How it was run: (§3)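 SAMP8 mice were dosed orally once daily for 4 weeks at 2 mg kg⁻¹ day⁻¹; controls received vehicle. In the novel object recognition test, a familiarization phase preceded testing for short-term and long-term working memory. The discrimination index scores the ability to distinguish a known from a new object. Values are mean ± SEM.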

Mus musculus [6] = assay: Antineuroinflammatory activity in SAMP8 mouse assessed as decrease in IL-1beta gene expression hippocampus tissue at 2 mg/kg, po measured after 4 weeks by RT-PCR analysis; format: functional, organism-based; how it was run: as §2
Mus musculus [7] = assay: Cognitive enhancing effect in SAMP8 mouse assessed as improvement of short term memory by measuring discrimination index at 2 mg/kg, po administered for 4 weeks by novel object recognition test; format: functional, organism-based; how it was run: as §3
Mus musculus [8] = assay: Cognitive enhancing effect in SAMP8 mouse assessed as improvement of long term memory by measuring increased discrimination index at 2 mg/kg, po administered for 4 weeks by novel object recognition test; format: functional, organism-based; how it was run: as §3
Mus musculus [9] = assay: Antineuroinflammatory activity in SAMP8 mouse assessed as increase in synaptophysin expression in hippocampus tissue at 2 mg/kg, po measured after 4 weeks by Western blot analysis; format: functional, organism-based; how it was run: as §1
Mus musculus [10] = assay: Antialzheimer activity against SAMP8 mouse assessed as decrease in hippocampal sAPPbeta levels at 2 mg/kg, po measured after 4 weeks by Western blot analysis; format: functional, organism-based; how it was run: as §1
Mus musculus [11] = assay: Antialzheimer activity against SAMP8 mouse assessed as increase in hippocampal sAPPalpha levels at 2 mg/kg, po measured after 4 weeks by Western blot analysis; format: functional, organism-based; how it was run: as §1
Mus musculus [12] = assay: Antineuroinflammatory activity in SAMP8 mouse assessed as decrease in Gfap gene expression hippocampus tissue at 2 mg/kg, po measured after 4 weeks by RT-PCR analysis; format: functional, organism-based; how it was run: as §2
[13] = molecular target: Cholinesterase (Homo sapiens) (UniProt P06276); assay: Inhibition of human recombinant BChE at 100 uM using butyrylthiocholine iodide as substrate preincubated for 20 mins followed by substrate addition and measured every 240 sec by Ellman's method relative to control
Sequence of Cholinesterase (Homo sapiens) (P06276 whole entry): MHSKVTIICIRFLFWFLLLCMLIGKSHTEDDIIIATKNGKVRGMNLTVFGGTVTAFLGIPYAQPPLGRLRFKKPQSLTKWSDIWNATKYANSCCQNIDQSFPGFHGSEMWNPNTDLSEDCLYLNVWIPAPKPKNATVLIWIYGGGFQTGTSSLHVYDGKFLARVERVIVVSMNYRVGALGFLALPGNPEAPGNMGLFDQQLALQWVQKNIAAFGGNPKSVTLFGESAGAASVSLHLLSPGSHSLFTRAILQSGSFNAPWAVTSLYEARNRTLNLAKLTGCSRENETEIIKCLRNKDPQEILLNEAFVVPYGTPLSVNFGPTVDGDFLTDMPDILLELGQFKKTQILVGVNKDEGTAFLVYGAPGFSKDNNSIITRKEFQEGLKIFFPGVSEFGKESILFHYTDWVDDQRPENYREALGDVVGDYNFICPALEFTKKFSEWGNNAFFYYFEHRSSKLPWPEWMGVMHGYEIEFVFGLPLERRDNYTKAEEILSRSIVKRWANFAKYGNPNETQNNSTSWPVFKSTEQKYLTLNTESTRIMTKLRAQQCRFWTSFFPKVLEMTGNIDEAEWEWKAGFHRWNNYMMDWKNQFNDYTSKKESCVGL

## O=C(Nc1ccc(OC(F)(F)F)cc1)NC1CCN(C(=O)CCCCNc2c3c(nc4cc(Cl)ccc24)CCCC3)CC1
Mus musculus [1]
  Activity: Active
Mus musculus [2]
  Activity: Active
Mus musculus [3]
  Activity: Active
[4]
  CC50 at 24 h: > 100 µM
Mus musculus [5]
  Activity: Active
Mus musculus [6]
  Activity: Active
Mus musculus [7]
  Activity: Active
Mus musculus [8]
  Activity: Active
Mus musculus [9]
  Activity: Active
Mus musculus [10]
  Activity: Active
Mus musculus [11]
  Activity: Active
Mus musculus [12]
  Activity: Active

## O=C(Nc1ccc(OC(F)(F)F)cc1)NC1CCN(C(=O)CCNc2c3c(nc4cc(Cl)ccc24)CCCC3)CC1
[4]
  CC50 at 24 h: 92.8 µM

## CC1=C[C@@H]2Cc3nc4cc(Cl)ccc4c(NCCCCC(=O)N4CCC(NC(=O)Nc5ccc(OC(F)(F)F)cc5)CC4)c3[C@H](C1)C2
[4]
  CC50 at 24 h: > 100 µM

## CC(=O)N1CCC(NC(=O)Nc2ccc(OC(F)(F)F)cc2)CC1
[13]
  inhibition: < 10%

## O=C(Nc1ccc(OC(F)(F)F)cc1)NC1CCN(C(=O)CCCNc2c3c(nc4cc(Cl)ccc24)CCCC3)CC1
[4]
  CC50 at 24 h: > 100 µM
